ChEMBL document CHEMBL4513216, “Probing the Open Global Health Chemical Diversity Library for Multistage-Active Starting Points for Next-Generation Antimalarials” (ACS Infect Dis, 2020)

Test: Toxicity liver stage against HepG2, at 10uM
Type: cell-based
Parameters: test concentration 10 uM, cell line HepG2-A16-CD81EGFP
Settings: human, HepG2-A16-CD81EGFP cells; read-out: INHIBITION
Outline: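 Uninfected HepG2-A16-CD81EGFP cells, 3 × 10^3 per well, 1536-well, plated on prespotted compound at 10 μM final, parasite-free screening media added to match infected plates; puromycin 10 μM positive, DMSO 0.5% negative; run in parallel with 48 h PbLuc assay at 37 °C, 5% CO2; viability by CellTiter-Glo luminescence, normalized to controls.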

| Compound | cytotoxicity at 10 µM [%] |
| --- | --- |
| COc1ccc(-c2nnc([C@H]3CCN(C4CCC4)C3)o2)cc1 | -8.1 |
| COc1ccc(-c2csc3c2c(N)nc(=O)n3CC(N)=O)cc1 | -42.2 |
| O=C(c1ccco1)N1CCC12CCN(c1ncc(F)cn1)CC2 | -1.3 |
| CS(=O)(=O)N1CCCC12CCCN(C(=O)c1ccc3[nH]ccc3c1)C2 (centres undefined) | -140 |
| Cc1ccc(NC(=O)Nc2cnc(N3CCN(C)CC3)nc2)c(Cl)c1 | 6.07 |
| Cc1c(C)n(Cc2ccccn2)c2nc3c(c(N)c12)CCCC3 | 8.37 |
| Cc1cccc(CN2C[C@@H]3CN(C(=O)[C@H]4CCCO4)C[C@@H]3C2=O)c1 | 9.95 |
| CC(C)CCN1CCN(CC(=O)Nc2ccc3nsnc3c2)CC1 | -0.216 |
| CCS(=O)(=O)N1CCCCC1c1nc(C(C)C)no1 (centres undefined) | 13.6 |
| Cc1nn(C)c2cn(C(C)C(=O)NCc3cccc(F)c3)nc12 (centres undefined) | 6.61 |
| CCn1nc(C)c(CNC(=O)c2nnc3ccccc3n2)c1C | 5.81 |
| CCOC(=O)N1CCN(C(=O)c2cc(OCC)c3ccoc3c2)CC1 | 41.5 |
| CCCN1CCC(c2cc(CCOc3ccc(C(F)(F)F)cc3)[nH]n2)C1 (centres undefined) | -3.58 |
| CN1CCCCC1c1ncc2c(n1)CCN(Cc1ccc(Cl)c(F)c1)C2 (centres undefined) | -27.7 |
| Cc1cc(-c2cnc(NC3CC3)nc2-c2ccoc2C)on1 | 2.13 |
| CCCn1ncc(CN2C[C@@H]3CCCN3C[C@@H]2CCSC)c1C | 4.06 |
| Cc1cc(C)nc(N2CCC(OCCN3CCCCC3)C2)n1 (centres undefined) | -53.6 |
| Cc1ccc(CNC(=O)C2CCNC(=O)C2)c(OCCC(C)C)c1 (centres undefined) | 20.4 |
| N#Cc1ccc(NCc2cccnc2N2CCC(C(N)=O)CC2)cn1 | -47.9 |
| CC(=O)N1Cc2ccccc2C[C@H]1C(=O)N(C)CCc1ccccn1 | -3.27 |
| N#Cc1cccc(CS(=O)(=O)NC(Cc2ccccc2)C(N)=O)c1 (centres undefined) | 9.16 |
| CN(C(=O)C1CCN(Cc2cnc3ccccn23)CC1)c1ccccc1 | 38.9 |

| Compound | cytotoxicity at 10 µM [%] |
| --- | --- |
| Cc1ccc(-c2cc(CN(CC(N)=O)CC(C)C)on2)cc1 | 10.1 |
| CN(C)c1nc(N)nc(CN2CCCC(c3ccccc3)CC2)n1 (centres undefined) | 5.47 |
| Cc1cc(C)cc(CNC(C)c2c(C)nn(C)c2C)c1 (centres undefined) | 5.14 |
| Cc1nc(C2CCCN(C(=O)C3=NN(C(C)C)C(=O)CC3)C2)no1 (centres undefined) | -3.32 |
| CCCn1cc(NC(=O)c2cccnc2O)ccc1=O | -13.1 |
| CC(C)(C#N)c1ccccc1CN1CCC(N2CCCC2=O)CC1 | 2.35 |
| Cc1ccc(-n2nnc(C(=O)NCCS(N)(=O)=O)c2C2CC2)cc1 | -5.21 |
| CCc1nc(CCNC(=O)Nc2ccc(C(=O)NC)cc2)cs1 | 7.51 |
| O=C(CCN1CCCC1c1cccc2c1OCCO2)N1CCOCC1 (centres undefined) | 25.6 |
| Cc1nn(C)c(C)c1C1COCCN1c1ncncc1Br (centres undefined) | -8.9 |
| Cc1nn(C)c(C)c1OCC(=O)NCC(O)c1ccccc1F (centres undefined) | 0.621 |
| CN(C)c1cccc(C(=O)NCC2(O)CCOCC2)c1 | 10.3 |
| CC(C#N)CSc1ccccc1NCC(=O)NCc1cccs1 (centres undefined) | 2.13 |
| CC(=O)Nc1cccc(OCCNC(=O)N(C)Cc2ccncc2)c1 | 4.77 |
| CCc1ccc(C(=O)N2CCCC2c2nnc3n2CCCCC3)o1 (centres undefined) | 10.9 |
| Cc1occc1CNC(=O)C1(C)CCCN(C(=O)c2ccccc2)C1 (centres undefined) | -7.01 |
| CCc1cc(N2CCCC(c3noc(CC)n3)C2)ncn1 (centres undefined) | 9.74 |
| CCC(CNC(=O)Cc1c(C)noc1C)N1CCCC1 (centres undefined) | -46.3 |
| CCCC(NC(=O)NCc1cccc(N(C)C)n1)c1ccccn1 (centres undefined) | 19.8 |
| CC(SCc1cc(Br)cc2cccnc12)C(N)=O (centres undefined) | 11.7 |
| CCOC1CCN(C(=O)NCCN(C)C(=O)OC(C)(C)C)CC1 | 15.8 |
| Clc1snnc1CN1CCN(c2nccs2)CC1 | -43.9 |

| Compound | cytotoxicity at 10 µM [%] |
| --- | --- |
| CC(C)N(CCNC(=O)c1[nH]nc2ccc(I)cc12)C(C)C | -41.1 |
| CN(C)Cc1nc(C(C)(C)NC(=O)c2ccnn2C)no1 | 0.966 |
| Cn1cnc2c1CCN(CC(O)c1ccc(S(C)(=O)=O)cc1)C2 (centres undefined) | -3.3 |
| Cc1cnn(C2CN(Cc3ccc4c(c3)OCCO4)C2)c1 | 16.3 |
| CCCNC(=O)c1ncn2c1CN(CC(C)C)S(=O)(=O)c1ccccc1-2 | -72 |
| CCC(=O)N1CCC2(COCc3cnc(N4CCOCC4)nc32)C1 (centres undefined) | -66.2 |
| Cn1cccc1C(=O)NCc1cn2c(n1)CN(CC1CCOC1)CC2 (centres undefined) | -99.7 |
| COCCC(=O)N1CCC2(CCN(Cc3cccc(F)c3)C2)C1 (centres undefined) | -60.2 |
| Cc1ccc(C(=O)N2CC[C@H]3[C@H]2CCN3CC2CCOCC2)cn1 | -73.3 |
| COCCN1CCOCC12CCN(C(=O)c1c[nH]c3ccccc13)CC2 | -69.8 |
| CC(C)(C)CCNc1nccc(-c2c[nH][nH]c2=O)n1 | -5.25 |
| NS(=O)(=O)NCc1cc(-c2ccc(C(F)(F)F)cc2)n[nH]1 | -6.11 |
| NC(=O)C1CCN(c2nccc(-c3c[nH]nc3C3CCCCC3)n2)CC1 | -10.6 |
| Cc1cc(C)c2c(N3CCN(Cc4ncccc4C)CC3)ncnc2n1 | 1.92 |
| CCN(C)C[C@H]1CC[C@@H](Cc2ccc3c(cnn3C)c2)O1 | -0.957 |
| CN(C)C(=O)COc1ccccc1CN1CCCC2(C1)CN(C)C(=O)O2 (centres undefined) | 0.224 |
| CCN1CCN(C(=O)c2ccc3c(c2)OCC(=O)N3)[C@H]2CS(=O)(=O)C[C@H]21 | -49.6 |
| Nc1cc(-c2nccnc2N2CCCC2)c2cc[nH]c2n1 | 13.6 |
| Cc1nonc1OCCNC(=O)CCCc1ccc(Cl)cc1 | 7.49 |
| COC(=O)c1cc(OCC2CCC2)cc(C(=O)N[C@@H]2CCCNC2)c1 | -3.16 |
| c1ccc(Oc2ccc(OC34CCCN(CC3)C4)cc2)cc1 (centres undefined) | 0.741 |
| Nc1cc(CC2COc3ccccc3C2)ccn1 (centres undefined) | -0.911 |

| Compound | cytotoxicity at 10 µM [%] |
| --- | --- |
| NC(=O)CN1CCCC(C(=O)N2CCC(O)(c3ccccc3)CC2)C1 (centres undefined) | -7.55 |
| CCn1ccnc1CN(C)c1cc(OC)ncn1 | -37.5 |
| COc1cccc([C@H]2CN(C(=O)c3nnc4n3CCCC4)C[C@@H]2N)c1 | -2.57 |
| COc1nc2ccn(CCNc3cc(C)ccn3)c(=O)c2cc1C#N | 11.7 |
| CN1C[C@@H](N)C[C@H]1C(=O)N1CCC(Cc2ccc(F)cc2)CC1 | -21.2 |
| COc1ccc2c(c1)ncn2C[C@]1(O)CCCN2CCCC[C@@H]21 | -0.71 |
| CN(C)[C@H]1CCCCN(Cc2cnc(NCc3ccccc3)nc2)C1 | 0.166 |
| Cc1cc(CN(C)C(C(=O)O)c2ccc(C(C)(C)C)cc2)on1 (centres undefined) | -6.36 |
| O=C(Cc1c[nH]c(=O)[nH]c1=O)N1CCCCC1CCc1cccc(O)c1 (centres undefined) | 14.5 |
| CCc1ccccc1OC1CN(C(=O)CN(C)Cc2ccncc2)C1 | -4.55 |
| Cc1nc2sccn2c1C(=O)N1CCc2[nH]cnc2C1 | -6.11 |
| CCCC(=O)Nc1cc(C(=O)NC(C)Cc2ccncc2)ccc1C (centres undefined) | 2.52 |
| NCc1cn(CC2CCCN(C(=O)CC3=CCCCC3)C2)nn1 (centres undefined) | 1.46 |
| COC(=O)c1sccc1S(=O)(=O)N1CCc2c(ncnc2N(C)C)C1 | -1.6 |
| COC(=O)c1cccnc1N1CCC(Oc2cccc(F)c2)CC1 | 3.31 |
| CCC(CO)N(Cc1ccncc1)Cc1c[nH]nc1-c1ccc(F)cc1 (centres undefined) | -5.5 |
| O=C(c1cnc(Nc2ccccc2)nc1)N1CCCC2(CCNC2)C1 (centres undefined) | -6.57 |
| O=C(NCc1ccccn1)C1CN(c2nc3ccccc3s2)CCN1 (centres undefined) | -42.8 |
| Cc1cnccc1-c1cc(NCCO)nc2[nH]ccc12 | 13.8 |
| Cc1cccc(CN2CCC(c3nccn3CC(N)=O)CC2)n1 | -5.41 |
| CCc1ncc(CN2CCC3(CCCN(CC4CCC4)C3)C2)cn1 (centres undefined) | -7.07 |
| CCN(C)C[C@@H]1CN(S(=O)(=O)c2cccc(Cl)c2)C[C@@H]1CO | -8.3 |

| Compound | cytotoxicity at 10 µM [%] |
| --- | --- |
| CC(C)c1nccn1-c1cccc(C2CCN(C)CC2)n1 | 0.307 |
| CCCC(=O)NC1CCN(c2ccccc2S(=O)(=O)CC)CC1 | -2.78 |
| CSc1ccc(C(=O)N2CCOCC2c2c(C)n[nH]c2C)o1 (centres undefined) | -10.3 |
| Cc1cnn(CC(C)NCc2ccc(OCc3cccnc3)cc2)c1 (centres undefined) | -1.07 |
| NC(=O)c1cccc(OCC(=O)N2CCCC(n3cccn3)C2)c1 (centres undefined) | -13.5 |
| COCCN1CCC(CNC(=O)c2cc(C)cc(C)c2)C1 (centres undefined) | -7.32 |
| Cc1nc(CN2CCCC(N(C)Cc3c(C)noc3C)C2)no1 (centres undefined) | -0.866 |
| CCN(CC)C(=O)C1CCC2(CCNCC2)O1 (centres undefined) | -162 |
| Cn1ccnc1CN1CCC2(CC1)CN(Cc1cccnc1)C(=O)CO2 | 4 |
| CCN(CC)Cc1nc2c(o1)CN(S(=O)(=O)c1cccs1)C2 | -117 |
| c1cnc(N2C[C@H]3CCN(CC4CC4)C[C@H]3C2)cn1 | -108 |
| c1cnc(N2C[C@H]3CCN(CCN4CCCC4)C[C@H]3C2)cn1 | -114 |
| CCOCC1c2c(ncn2C)CCN1C(=O)c1cnc(C)cn1 (centres undefined) | -108 |
| CC(C)N1[C@H](Cn2cccn2)C[C@@H]2CN(Cc3ccoc3)CC[C@@H]21 | -153 |
| c1cncc(N2CC[C@@H]3CN(CC4CC4)C[C@@H]3C2)c1 | -4.74 |
| CCOc1ccc2ccccc2c1CNCC1CCS(=O)(=O)C1 (centres undefined) | -3.4 |
| O=C(c1ccncc1F)N1CC2CC1(C(=O)N1CCCC1)C2 | -2.51 |
| O=C(c1ccncc1)N1CCOC2(CCCN(c3nncs3)C2)C1 (centres undefined) | -98 |
| Cn1ccnc1CN1CCC2(CC1)CN(c1cncnc1)C(=O)CO2 | -69.2 |
| COc1cc(C2c3c(n[nH]c3C)N=C3COC(=O)C32)cc2c1OCO2 (centres undefined) | 87.7 |
| CNC(=O)[C@H]1C[C@H]2CN(C(=O)NC(C)C)C[C@@H]1O2 | -99.8 |
